Assays:
[1] = Inhibition of synthetic H3K27me3 peptide interaction to CBX7 after 15 mins by fluorescence polarization assay
Procedure, shortened: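 Calixarene was added at 0–10 mM, dissolved in water with 4 equiv NaOH. Incubated 15 min in the dark and read at ex 450/em 530 nm. mP was normalized to % complex, IC50 taken from a sigmoidal fit, triplicates averaged.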

[2] = Displacement of calixarene-LCG from synthetic H3K27me3 peptide
Procedure, shortened: (§1)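 Competitive lucigenin displacement: 0.5 µM lucigenin plus 1.25 µM calixarene in 0.01 M phosphate buffer pH 7.4, titrated with Ac-capped peptide (H3K27 0–1.5 mM; H3K27me3 0–0.5 mM). Emission read at λex 369 nm, λem 485 nm. Kd fitted by cubic competitive binding equations, with host–dye constant fixed from the prior direct titration. Duplicate determinations averaged.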

[3] = Displacement of calixarene-LCG from synthetic H3K27 peptide; procedure, shortened: as §1
[4] = Displacement of calixarene-LCG from synthetic H3K27 peptide by isothermal titration calorimetry analysis
[5] = Displacement of calixarene-LCG from synthetic H3K27me3 peptide by isothermal titration calorimetry analysis

Row | IC50 [1] | Kd [2] | Kd [3] | Kd [4] | Kd [5] | Compound
1 | > 2000 µM | > 100000 nM | > 100 µM |  |  | Cc1ccc(S(=O)(=O)Nc2cc3c(O)c(c2)Cc2cc(S(=O)(=O)O)cc(c2O)Cc2cc(S(=O)(=O)O)cc(c2O)Cc2cc(S(=O)(=O)O)cc(c2O)C3)cc1
2 | 470 µM | 700 nM | 13.3 µM |  |  | O=S(=O)(O)c1cc2c(O)c(c1)Cc1cc(S(=O)(=O)O)cc(c1O)Cc1cc(S(=O)(=O)O)cc(c1O)Cc1cc(Br)cc(c1O)C2
3 | 590 µM | 1860 nM | 23 µM |  |  | NC(=O)c1ccc(-c2cc3c(O)c(c2)Cc2cc(S(=O)(=O)O)cc(c2O)Cc2cc(S(=O)(=O)O)cc(c2O)Cc2cc(S(=O)(=O)O)cc(c2O)C3)cc1
4 | 510 µM | 750 nM | 19 µM | 51.4 µM | 4.03 µM | O=S(=O)(O)c1cc2c(O)c(c1)Cc1cc(S(=O)(=O)O)cc(c1O)Cc1cc(S(=O)(=O)O)cc(c1O)Cc1cc(-c3ccccc3)cc(c1O)C2

The remaining lines, values behind:

Row | Compound | IC50 [1] | Kd [2] | Kd [3] | Kd [4] | Kd [5]
5 | COc1cccc(-c2cc3c(O)c(c2)Cc2cc(S(=O)(=O)O)cc(c2O)Cc2cc(S(=O)(=O)O)cc(c2O)Cc2cc(S(=O)(=O)O)cc(c2O)C3)c1OC | 1700 µM | 2130 nM | 25 µM |  | 
6 | N#Cc1ccc(-c2cc3c(O)c(c2)Cc2cc(S(=O)(=O)O)cc(c2O)Cc2cc(S(=O)(=O)O)cc(c2O)Cc2cc(S(=O)(=O)O)cc(c2O)C3)cc1 | 370 µM | 880 nM | 11.3 µM |  | 
7 | Cc1ccc(-c2cc3c(O)c(c2)Cc2cc(S(=O)(=O)O)cc(c2O)Cc2cc(S(=O)(=O)O)cc(c2O)Cc2cc(S(=O)(=O)O)cc(c2O)C3)cc1 | 230 µM | 340 nM | 2.7 µM |  | 
8 | COc1ccc(-c2cc3c(O)c(c2)Cc2cc(S(=O)(=O)O)cc(c2O)Cc2cc(S(=O)(=O)O)cc(c2O)Cc2cc(S(=O)(=O)O)cc(c2O)C3)cc1 | 360 µM | 780 nM | 20 µM |  | 
9 | O=[N+]([O-])c1cc2c(O)c(c1)Cc1cc(S(=O)(=O)O)cc(c1O)Cc1cc(S(=O)(=O)O)cc(c1O)Cc1cc(S(=O)(=O)O)cc(c1O)C2 | > 5000 µM | 10000 nM | 30 µM |  | 
10 | O=S(=O)(O)c1cc2c(O)c(c1)Cc1cc(S(=O)(=O)O)cc(c1O)Cc1cc(S(=O)(=O)O)cc(c1O)Cc1cc(S(=O)(=O)O)cc(c1O)C2 | 2500 µM | 5400 nM | 220 µM |  | 

— ChEMBL document CHEMBL2439963, “Synthetic trimethyllysine receptors that bind histone 3, trimethyllysine 27 (H3K27me3) and disrupt its interaction with the epigenetic reader protein CBX7” (Bioorg Med Chem, 2013)
